Eight compounds from ChEMBL document CHEMBL1126124, “3-Phenyl-4-hydroxyquinolin-2(1H)-ones: potent and selective antagonists at the strychnine-insensitive glycine site on the N-methyl-D-aspartate receptor complex” (J Med Chem, 1992) can be followed below.

For assay [1], the target named is T1, Glutamate receptor ionotropic, NMDA 1 (Rattus norvegicus, UniProt P35439). Briefly: Ability to displace strychnine-insensitive [3H]glycine binding to rat cortical membranes. The gist of the method: (§1)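 Rat cortical membranes were prepared by a freeze/thaw Triton extraction. Incubation used [³H]glycine with 25 μg membrane fragments on ice for 1 h, ended by rapid filtration through GF/B filters. Nonspecific binding was defined with 100 μM D-serine.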

For assay [2], the target named is T1, Glutamate receptor ionotropic, NMDA 1. Description: Inhibition of [3H]-MK-801 binding to a N-methyl-D-aspartic acid(NMDA) receptor in glycine-sensitive rat cortical membranes. The class given is cell membranes, Membrane.
The target in assay [3] is Glutamate NMDA receptor. Description: Inhibition of [3H]MK-801 binding to a N-methyl-D-aspartate glutamate receptor in glycine-sensitive rat cortical membranes. Format: cell membranes, Membrane. The gist of the method:
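Well-washed rat cortical membranes were given an added freeze/thaw step. [³H]MK-801 (2.5 nM) binding was run with 1 μM glutamate and 0.2 μM glycine for 2 h at 27 °C, then stopped by filtration. Nonspecific binding was defined with 0.5 μM MK-801. Values are IC50.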

Assay [4] addresses Glutamate NMDA receptor. Description: Ability to displace strychnine-insensitive [3H]glycine binding to N-methyl-D-aspartate glutamate receptor of rat cortical membranes. The gist of the method:
as §1

As for `O=c1[nH]c2cc(Cl)cc(Cl)c2c(O)c1-c1ccc([N+](=O)[O-])cc1`, the Ki (commonly a measure of affinity in units of concentration, obtained from inhibition or displacement) in assay [1] was 860 nM. For the compound `Cc1ccc(-c2c(O)nc3cc(Cl)cc(Cl)c3c2O)cc1`, the IC50 (usually the concentration that inhibits the measured activity by half) in assay [2] came out at 550 nM. In addition, in assay [1], the Ki amounted to 300 nM. In assay [2], `O=c1[nH]c2ccccc2c(O)c1-c1ccccc1` came in with an IC50 of 7290 nM. On to `Nc1ccc(-c2c(O)nc3cc(Cl)cc(Cl)c3c2O)cc1`, for which the IC50 in assay [2] is 210 nM. Also, the affinity in assay [1] corresponds to a Ki of 18 nM. With `COc1ccc(-c2c(O)nc3cc(Cl)cc(Cl)c3c2O)cc1`, on Glutamate NMDA receptor [3], the IC50 was 1230 nM. Moreover, the Ki at Glutamate NMDA receptor [4] amounted to 67 nM. The matching figures for `Oc1nc2cc(Cl)cc(Cl)c2c(O)c1-c1ccccc1`: 220 nM and 57 nM.

For the compound `Oc1ccc(-c2c(O)nc3cc(Cl)cc(Cl)c3c2O)cc1`, at Glutamate NMDA receptor [3], the IC50 was found to be 110 nM. Also, on Glutamate NMDA receptor [4], the Ki worked out at 13 nM. The compound `O=C(O)c1cc(O)c2c(Cl)cc(Cl)cc2n1` came in with an IC50 in assay [2] of 860 nM. The affinity in assay [1] corresponds to a Ki of 40 nM.
